In general, Ki refers to the equilibrium dissociation constant of an inhibitor or competing ligand from its target.

Among the data in ChEMBL document CHEMBL1146904, “Potent 4-amino-5-azaindole factor VIIa inhibitors” (Bioorg Med Chem Lett, 2006) are Ki, 2aPTT and 2PT values, retold here.

In one test the target is T1, Coagulation factor VII (Homo sapiens, UniProt P08709).
T1 sequence (P08709 whole entry): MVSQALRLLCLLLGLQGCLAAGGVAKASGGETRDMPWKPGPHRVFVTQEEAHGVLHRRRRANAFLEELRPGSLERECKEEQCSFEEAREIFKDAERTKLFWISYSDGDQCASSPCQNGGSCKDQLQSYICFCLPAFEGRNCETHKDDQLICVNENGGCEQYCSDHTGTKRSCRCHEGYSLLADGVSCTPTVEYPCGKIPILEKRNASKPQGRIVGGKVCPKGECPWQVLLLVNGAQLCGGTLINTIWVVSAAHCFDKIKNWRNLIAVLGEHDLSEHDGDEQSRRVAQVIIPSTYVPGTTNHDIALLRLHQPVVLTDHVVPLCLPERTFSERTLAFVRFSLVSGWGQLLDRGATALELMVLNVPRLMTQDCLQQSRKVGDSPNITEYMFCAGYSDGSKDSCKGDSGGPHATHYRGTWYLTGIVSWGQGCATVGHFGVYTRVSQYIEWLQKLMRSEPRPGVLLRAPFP
Kind of test: Binding affinity to f7a/TF complex.

Test [1] is described as follows: Anticoagulant potency in human plasma by aPTT assay. The class given is functional. Summed up: (§1)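 Clotting time measured at 37 °C in human plasma on an automated coagulometer, following the manufacturer's instructions. Tissue-factor-dependent clotting was read by PT. Tissue-factor-independent (intrinsic pathway) clotting was read by aPTT.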
For test [2], the target named is Coagulation factor VII/tissue factor (Homo sapiens) (UniProt P08709+P13726). The experiment in a line: Anticoagulant potency in human plasma by PT assay. The class given is functional, cell-free. Summed up: as §1
The next test addresses Coagulation factor X (Homo sapiens, UniProt P00742). The experiment in a line: Binding affinity to f10a.
In the next test the target is Prothrombin (Homo sapiens, UniProt P00734). The experiment in a line: Binding affinity to thrombin.
The next test concerns the target Trypsin (Homo sapiens, UniProt P07477+P07478+P35030). The experiment in a line: Binding affinity to trypsin. It is filed as protein assay.

Coagulation factor X, sequence (P00742 41-179 limits assumed): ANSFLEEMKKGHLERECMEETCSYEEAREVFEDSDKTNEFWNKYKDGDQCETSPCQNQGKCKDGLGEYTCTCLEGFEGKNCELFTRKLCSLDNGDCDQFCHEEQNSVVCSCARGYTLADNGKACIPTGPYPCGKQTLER
Coagulation factor X, sequence (P00742 235-488 limits assumed): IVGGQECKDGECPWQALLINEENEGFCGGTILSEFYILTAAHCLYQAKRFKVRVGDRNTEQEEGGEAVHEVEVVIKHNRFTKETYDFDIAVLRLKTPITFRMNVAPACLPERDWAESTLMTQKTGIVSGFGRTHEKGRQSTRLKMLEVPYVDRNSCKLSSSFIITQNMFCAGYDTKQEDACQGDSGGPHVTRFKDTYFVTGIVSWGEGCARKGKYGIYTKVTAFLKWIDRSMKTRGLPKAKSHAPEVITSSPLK

In the case of `CC(C)(C(=O)O)c1cc(-c2cccc(CNC(=O)Nc3ccc(C(=O)O)cc3)c2)c(O)c(-c2cc3c(N)[nH]ccc-3n2)c1`, the Ki at Coagulation factor VII came to 20 nM. The compound also returned a 2aPTT in test [1] greater than 20 µM. In test [2], this compound displayed a 2PT of 5.8 µM.

`CC(C)(C(=O)O)c1cc(-c2cccc(CNC(=O)[C@@H](O)Cc3ccccc3)c2)c(O)c(-c2cc3c(N)[nH]ccc-3n2)c1` came in with an inhibitory constant (Ki) on Coagulation factor VII of 15 nM. In addition, in test [1], the 2aPTT was determined as 17 µM. Also, in test [2], the 2PT is 6.4 µM.

As to `Nc1[nH]ccc2nc(-c3cccc(-c4cccc(CNC(=O)[C@@H](O)Cc5ccccc5)c4)c3O)cc1-2`, the Ki is 81 nM at Coagulation factor VII, 54000 nM on Coagulation factor X, 99000 nM at Prothrombin and 38000 nM at Trypsin. In test [1], this compound registered a 2aPTT of 22 µM. Besides, the 2PT in test [2] amounted to 12 µM.

In the case of `O=C(NCc1cccc(-c2cccc(-c3cc4c[nH]ccc-4n3)c2O)c1)[C@@H](O)Cc1ccccc1`, the inhibition constant (Ki) on Coagulation factor VII turned out to be 220 nM; at Coagulation factor X, 30000 nM; on Prothrombin it was 100000 nM; on Trypsin it was 12000 nM.

At Coagulation factor VII, `Nc1[nH]ccc2nc(-c3cc(C(=O)O)cc(-c4cccc(CNC(=O)[C@@H](O)Cc5ccccc5)c4)c3O)cc1-2` had a Ki of 1.3 nM. The same compound displayed a 2aPTT in test [1] of 3.7 µM. Moreover, the 2PT in test [2] was 4.5 µM.

Regarding `CC(C)(C(=O)O)c1cc(-c2cccc(CNC(=O)Nc3c(F)cccc3F)c2)c(O)c(-c2cc3c(N)[nH]ccc-3n2)c1`, affinity on Coagulation factor VII was put at a Ki of 2.6 nM. In test [1], this compound yielded a 2aPTT greater than 20 µM. Besides, the 2PT in test [2] amounted to 2.4 µM.

`N=C(N)c1ccc2[nH]c(-c3cccc(-c4cc(CNC(N)=O)ccc4O)c3O)nc2c1`: the inhibition constant Ki came out at 2700 nM on Coagulation factor X, 90000 nM at Prothrombin and 3600 nM at Trypsin.
